From ChEMBL document CHEMBL2202972, “Synthesis and biological evaluation of 2-substituted-4-(3',4',5'-trimethoxyphenyl)-5-aryl thiazoles as anticancer agents” (Bioorg Med Chem, 2012) come the findings set out here.

Activity calls are given as the source filed them. No cut-off for these calls is given here.

The test system of data set [1] is A549. In words: Resistance ratio of IC50 for human taxol-resistant A549-T12 cells expressing tubulin mutant gene to IC50 for human A549 cells. In kind it is functional.
The subject of another data set is LoVo. In words: Resistance ratio of IC50 for human doxorubicin-resistant LoVo/DX cells overexpressing P-glycoprotein to IC50 for human LoVo cells. In kind it is functional.
Data set [2] has as its system HeLa. In words: Downregulation of Bcl-2 expression in human HeLa cells at 250 to 500 nM after 24 to 48 hrs by Western blot analysis. It is filed as functional, cell-based. Summed up:
(§1)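 HeLa cells treated for 24 or 48 h, washed twice with ice-cold PBS and lysed on ice 30 min; lysates spun at 15000 ×g, 4 °C. Protein (20 μg) resolved by SDS–PAGE on 7.5–15% gels and blotted to PVDF. Specific primary antibodies for 2 h at room temperature, then peroxidase secondary for 60 min, ECL detection. Membranes stripped and reprobed for β-actin as loading control.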

Data set [3] has as its system HeLa. In words: Induction of apoptosis in human HeLa cells assessed as ROS production. It is filed as functional, cell-based.
The test system of data set [4] is HeLa. In words: Induction of apoptosis in human HeLa cells assessed as effect on caspase-9 activation at 250 to 500 nM after 24 to 48 hrs by Western blot analysis. In kind it is functional, cell-based. The essentials:
as §1

Data set [5] deals with T1, M-phase inducer phosphatase 3 (Homo sapiens) (UniProt P30307).
T1 sequence (whole entry): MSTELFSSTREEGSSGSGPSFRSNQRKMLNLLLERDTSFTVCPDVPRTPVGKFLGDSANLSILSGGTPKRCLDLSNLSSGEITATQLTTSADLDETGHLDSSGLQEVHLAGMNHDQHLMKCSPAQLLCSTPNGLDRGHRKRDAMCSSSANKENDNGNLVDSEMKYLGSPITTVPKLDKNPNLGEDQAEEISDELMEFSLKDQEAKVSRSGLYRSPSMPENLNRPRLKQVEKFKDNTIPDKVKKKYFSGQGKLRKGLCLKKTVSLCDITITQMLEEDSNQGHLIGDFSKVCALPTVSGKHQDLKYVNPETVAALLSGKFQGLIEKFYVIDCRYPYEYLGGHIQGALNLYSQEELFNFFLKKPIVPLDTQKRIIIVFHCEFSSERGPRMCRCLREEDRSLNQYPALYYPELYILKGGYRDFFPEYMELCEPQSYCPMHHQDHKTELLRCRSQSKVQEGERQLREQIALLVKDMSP
In words: Induction of cdc25C phosphorylation in human HeLa cells at 250 to 500 nM after 24 to 48 hrs by Western blot analysis. In kind it is cell-based. Summed up: as §1

In data set [6] the test system is Jurkat. In words: Cell cycle arrest in human Jurkat cells assessed as decrease in accumulation of cells at G1 phase after 24 hrs by propidium iodide staining based flow cytometric analysis. It is filed as functional. Summed up: (§2)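 HeLa or Jurkat cells (5 × 10⁵, exponential growth) treated 24 h with 31–500 nM compound. Cells fixed in ice-cold 70% ethanol, treated with lysis buffer containing RNase A and 0.1% Triton X-100, then stained with propidium iodide. DNA content measured by flow cytometry to give phase distribution. Mean ± SEM of three independent experiments.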
(In flow cytometry, cells or beads pass a laser one at a time.)

Data set [7] deals with Jurkat. In words: Cell cycle arrest in human Jurkat cells assessed as decrease in accumulation of cells at S phase after 24 hrs by propidium iodide staining based flow cytometric analysis. It is filed as functional. The essentials:
as §2

The subject of data set [8] is HeLa. In words: Cell cycle arrest in human HeLa cells assessed as decrease in accumulation of cells at G1 phase after 24 hrs by propidium iodide staining based flow cytometric analysis. It is filed as functional. Summed up: as §2
In data set [9] the test system is HeLa. In words: Cell cycle arrest in human HeLa cells assessed as decrease in accumulation of cells at S phase after 24 hrs by propidium iodide staining based flow cytometric analysis. In kind it is functional. Summed up:
as §2

Data set [10] relates to HeLa. In words: Cell cycle arrest in human HeLa cells assessed as accumulation of cells at G2/M phase after 24 hrs by propidium iodide staining based flow cytometric analysis. It is filed as functional. The essentials:
as §2

The nature of data set [11]: Antiproliferative activity against human vinblastine-resistant CEM/VBL100 cells overexpressing P-glycoprotein after 72 hrs by MTT assay. It is filed as functional, cell-based. Particulars: CEM/VBL100, 72 h. On the technique in general: Formazan colour is commonly taken as a measure of viable cells.
The nature of data set [12]: Antiproliferative activity against human doxorubicin-resistant LoVo/DX cells overexpressing P-glycoprotein after 72 hrs by MTT assay. In kind it is functional, cell-based. The essentials:
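Resistant sublines cultured under selection: LoVo^Doxo (doxorubicin-resistant LoVo subclone) in complete Ham's F12 with doxorubicin 0.1 μg/mL; A549-T12 in complete DMEM with taxol 12 nM. Seeded at 8 × 10³ per well, 18 h preincubation, then 72 h compound exposure at 37 °C. MTT read-out.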

Data set [13] can be described thus: Growth inhibition of human resting PBL after 72 hrs by MTT assay. Conditions: resting peripheral blood lymphocytes (PBL). In kind it is cell-based.
In a further data set the test system is HL-60. In words: Ratio of compound IC50 to CA-4 IC50 for human HL60 cells after 72 hrs by MTT assay. It is filed as functional.
Data set [14] concerns MCF7. In words: Ratio of CA-4 IC50 to compound IC50 for human MCF7 cells after 72 hrs by MTT assay. It is filed as functional.
In data set [15] the test system is A549. In words: Ratio of CA-4 IC50 to compound IC50 for human A549 cells after 72 hrs by MTT assay. It is filed as functional.
For the next data set, the system named is HT-29. In words: Antiproliferative activity against human HT-29 cells after 72 hrs by MTT assay. It is filed as functional, cell-based. Particulars: HT-29, 72 h.
For data set [16], the system named is MCF7. In words: Antiproliferative activity against human MCF7 cells after 72 hrs by MTT assay. It is filed as functional, cell-based. Conditions: MCF7, 72 h.
For data set [17], the system named is HeLa. In words: Antiproliferative activity against human HeLa cells after 72 hrs by MTT assay. It is filed as functional, cell-based.

As usually defined, the IC50 is the point on the concentration scale where inhibition reaches its midpoint. As usually defined, the GI50 is the concentration that inhibits growth by half. Lower therefore signals greater sensitivity of the cells. With `CCOc1ccc(-c2sc(NC)nc2-c2cc(OC)c(OC)c(OC)c2)cc1`, the “Ratio IC50” value with A549 [1] is given as 0.5; in the data set with LoVo, 0.5; in the data set with HL-60 it was 2; with MCF7 [14] it was 15; in the data set with A549 [15], 5. Moreover, the result (with HeLa [2]; with HeLa [3]; in data set [5]) was Active. In addition, the result with HeLa [4] was inactive. The Activity entry in the data set with Jurkat [6], in the data set on Jurkat [7], in the data set on HeLa [8], in the data set on HeLa [9] and in the data set with HeLa [10] was “Dose-dependent effect” throughout. The IC50 in data set [11] turned out to be 1.2 nM; in data set [12] it was 14.5 nM; with HT-29, 3.2 nM; in the data set with MCF7 [16], 24.5 nM; with HeLa [17] it was 13.2 nM. This molecule had a GI50 at 72 h in data set [13] of 443 nM.
